High-throughput results from PubChem.
Only some compounds are listed: those with a hit (about 2% of all), similar ones and a draw of the others.
E-sel inducer – E-selectin induction on HUVECs; actives 0.37% (n = 260,000); P16581; activation, % at 7.58 µM; HUVEC E-selectin immunofluorescence imaging; normalized: neutral wells 0, TNF-alpha wells 100;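 active means mean E-selectin-positive cell signal at least 10% of the positive control, reached in at least 60% of replicates, without over 20% cell loss; inconclusive means no rule given, readout overlaps actives, possibly toxicity-flagged; inactive means the rest, including those meeting only one limit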
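Test system: HUVEC | Signal: Immunofluorescence imaging | Read-out: Percent E-selectin-positive cells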
rRNA inh HTS – inhibits bacterial ribosomal RNA function over humanized ribosomes. E. coli WT GFP vs humanized-ribosome RFP mutants, fluorescence, 24 h; stronger effect = lower value; DMSO median 0, no signal -100. GFP signal change (wild-type ribosome), % (test concentration not listed). actives 1.6% (n = 350,000);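 active means significant combined selectivity score with lowered wild-type GFP, culture density cut under 30%, mutant RFP and density less affected; inactive means any of these conditions unmet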
RAD52 anneal inh – blocks human RAD52 DNA annealing; inhibition, % at 18.7 µM; recombinant RAD52 DNA annealing, FRET fluorescence; AID 651710; actives 0.46% (n = 360,000);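 active means every replicate showing at least 50% inhibition; inconclusive means mean inhibition at least 50% but not in every replicate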
Target sequence (P43351 whole entry, looked up): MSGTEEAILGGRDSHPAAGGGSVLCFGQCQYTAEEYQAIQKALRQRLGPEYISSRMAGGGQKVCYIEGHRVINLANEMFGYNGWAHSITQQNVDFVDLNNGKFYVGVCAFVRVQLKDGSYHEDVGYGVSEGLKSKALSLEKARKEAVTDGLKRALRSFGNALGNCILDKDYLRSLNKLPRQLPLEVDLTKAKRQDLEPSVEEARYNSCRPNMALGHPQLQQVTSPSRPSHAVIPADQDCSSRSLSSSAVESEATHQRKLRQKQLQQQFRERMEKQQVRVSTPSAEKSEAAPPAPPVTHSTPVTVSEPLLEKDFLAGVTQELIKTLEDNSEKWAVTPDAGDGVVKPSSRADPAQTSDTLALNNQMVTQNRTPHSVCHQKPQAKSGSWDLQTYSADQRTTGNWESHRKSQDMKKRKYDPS
RAD54 inh – inhibitors of human RAD54 branch migration; Q92698; RAD54 Holliday junction branch migration, FAM/BHQ fluorescence; inhibition, % at 10.4 µM; actives 0.14% (n = 360,000);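 active means mean normalized replicate activity at least 40 and at least half of replicates scoring 40 or more; inconclusive means only one of the two criteria met; inactive means mean below 40 and under half of replicates reaching 40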;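 further: 0% = median of neutral control wells and 100% = median of positive control wells; inhibitors cause a drop in the FAM fluorescence signal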
Xi reactivation – activators of X-chromosome reactivation in mouse fibroblasts. XiGFP mouse fibroblasts, % GFP-positive cells imaging, 3 d; cells co-treated with 5-aza-dC sensitizer; scaled so ellipticine positive control = 100%. activation, % at 7.58 µM. actives 0.055% (n = 360,000). AID 743238;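 active means mean normalized replicate activation at least 10% and every replicate at or above 10%; inconclusive means only one of the two criteria met; inactive means mean below 10% and not all replicates reach 10%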;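 further: 0% = median of on-plate neutral control wells and 100% = ellipticine 6 µM median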
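Material: SV40-immortalized XiGFP fibroblast cells, line 68-5-11 | Buffer or medium: DMEM containing 5-aza-dC | Dosing: One concentration, pinned | Times: 3 d treatment, 15 min room-temperature fixation | Controls: Ellipticine 6 µM positive control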
PglD DTNB – blocks C. jejuni PglD acetyltransferase activity | AID 602405 | inhibition, % at 12.5 µM | actives 0.098% (n = 360,000) | purified PglD enzyme, DTNB colorimetric CoA detection; in the data active means inhibition above about 16%, passing the limit was not always enough; inconclusive means no clear call, values can overlap the other calls
AID977621 – growth inhibition of wild-type GFP E. coli, dose response, H69 mutant RFP, cherry-pick; shares compounds with rRNA inh HTS; E. coli wild-type GFP strain growth, fluorescence, 24 h; activity change, negative = inhibition at 50 µM; 1,900 tested, under 10 active; AID 977621;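 active means Wild-type ribosome reporter drop at least double the humanized mutant ribosome reporter drop, growth loss under a set limit; inconclusive means no clear call, values can overlap the other calls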;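 further: wild-type GFP and H69 mutant RFP strains grown together 50/50 in each well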
AID977628 – E. coli growth inhibition, wild-type GFP versus h24 humanized RFP strain, dose response, h24 mutant RFP vs wild-type GFP, cherry-pick | shares compounds with rRNA inh HTS | E. coli WT GFP strain growth, fluorescence, 24 h | activity change, negative = inhibition at 50 µM | 1,900 tested, under 10 active | AID 977628;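 active means compound lowering the normal-ribosome reporter at least twice as much as the humanized-ribosome reporter, growth loss under a set limit; inconclusive means no clear call, values can overlap the other calls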;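 further: wild-type GFP and h24 humanized RFP strains co-cultured 1 to 1 per well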
* hit, by the source's call; ! = not confirmed by another sample.

For CC(=O)NCc1cn2c(C)csc2n1 the results were E-sel inducer -2, rRNA inh HTS 0, RAD52 anneal inh -2, RAD54 inh -6, Xi reactivation 0 and PglD DTNB 5.
`CCSc1nc2ccccc2c(=O)n1CCc1ccc(OC)c(OC)c1` gave E-sel inducer 1, rRNA inh HTS -33*, RAD52 anneal inh -2, RAD54 inh 2, Xi reactivation 0, PglD DTNB -1 and AID977628 inconclusive.
`O=C(C1Cc2ccccc2CN1C(=O)c1ccccc1)N1CCN(c2ccccc2)CC1` (stereo unspecified) gave rRNA inh HTS -22*, RAD52 anneal inh -4, RAD54 inh 5, Xi reactivation 0, PglD DTNB -7, AID977621 -4 and AID977628 -10.
Screening C[C@H](CO)N1C[C@H](C)[C@@H](CN(C)S(=O)(=O)c2ccc(Cl)cc2)Oc2c(NC(=O)C3CCOCC3)cccc2C1=O returned E-sel inducer 0, rRNA inh HTS 0, RAD52 anneal inh 5, RAD54 inh 7, Xi reactivation 0 and PglD DTNB -3.
COc1ccc(OC)c(NC(=O)c2c3c(nc4ccccc24)CCC3)c1 was read as rRNA inh HTS -22*, RAD52 anneal inh -22, RAD54 inh 5, PglD DTNB -2 and AID977628 inconclusive.
For C[C@@H]1CN([C@@H](C)CO)C(=O)c2cccc(NC(=O)c3nc4ccccc4s3)c2O[C@@H]1CN(C)CC1CC1 the results were E-sel inducer 0, rRNA inh HTS -28*!, RAD52 anneal inh 35, RAD54 inh 15, Xi reactivation 0, PglD DTNB 8, AID977621 -4.4 and AID977628 -10.
C[C@H]1CN([C@@H](C)CO)C(=O)c2cc(NC(=O)NC3CCCCC3)ccc2O[C@H]1CN(C)C(=O)Nc1ccc(F)cc1 was read as E-sel inducer -1, rRNA inh HTS 2, RAD52 anneal inh 12, RAD54 inh -5, Xi reactivation -1 and PglD DTNB 5.
COc1ccccc1Cc1c(-c2ccc(F)cc2)nc2ccc(Br)cn12 was read as E-sel inducer 0, rRNA inh HTS -24*, RAD52 anneal inh -40, RAD54 inh -1, Xi reactivation 0, PglD DTNB 0, AID977621 -13 and AID977628 -12.
For O=C(Nc1ccc(Br)cc1)c1cccnc1N1CCCCC1 the results were rRNA inh HTS -34*, RAD52 anneal inh -16, RAD54 inh 8, PglD DTNB 4, AID977621 -4.4 and AID977628 -7.9.
CC1(C)CC(=O)c2cnc(N3CCc4ccccc43)nc2C1 was read as E-sel inducer 4, rRNA inh HTS -34*, RAD52 anneal inh -13, Xi reactivation 0 and AID977621 -2.7.
For CC(C)Cc1nnc(NC(=O)c2ccc3c(=O)n4c(nc3c2)CCC4)s1 the results were rRNA inh HTS -21*, RAD52 anneal inh 1, RAD54 inh 21, Xi reactivation 0, PglD DTNB -2, AID977621 -11 and AID977628 -9.9.
`Cc1ccc(C)c(OCc2cc(C(=O)N3CC[C@@H]4CCCC[C@H]4C3)no2)c1` gave E-sel inducer 1, rRNA inh HTS 15, RAD52 anneal inh -9, RAD54 inh -5, Xi reactivation 0 and PglD DTNB 3.
Screening Cn1c(=O)c2c(nc(N3CCOCC3)n2C/C=C/c2ccccc2)n(C)c1=O returned E-sel inducer -1, rRNA inh HTS -18*, RAD52 anneal inh 0, RAD54 inh 1, Xi reactivation 0, PglD DTNB -2, AID977621 -9.2 and AID977628 -11.
Screening Cc1ccsc1C(=O)OCC(=O)N1CCc2ccccc2C1 returned E-sel inducer -1, rRNA inh HTS -22*, RAD52 anneal inh -18, RAD54 inh -2, Xi reactivation 0, PglD DTNB 0 and AID977621 -8.9.
C[C@H]1CN([C@@H](C)CO)C(=O)c2c(c3ccccc3n2C)-c2ccccc2CO[C@@H]1CN(C)Cc1ccncc1 was read as E-sel inducer 0, rRNA inh HTS -29*, RAD52 anneal inh 7, RAD54 inh -1, Xi reactivation 0, PglD DTNB 5 and AID977628 1.5.
Screening Nc1cc([N+](=O)[O-])ccc1Nc1ccc(O)cc1 returned E-sel inducer 0, rRNA inh HTS -24*, RAD52 anneal inh -3, RAD54 inh 1, Xi reactivation 0, PglD DTNB -9 and AID977628 inconclusive.
For O=S(=O)(NCc1ccccc1)c1ccc(Cl)cc1 the results were E-sel inducer -1.
CC(C)CNC(=O)c1cccc(NC(=O)C(C)Oc2ccccc2)c1 (stereo unspecified) was read as rRNA inh HTS -24*, RAD52 anneal inh -22, Xi reactivation 0, AID977621 -16 and AID977628 -12.
Screening Nc1ncncc1-c1ccc2ccccc2c1 returned E-sel inducer 0, rRNA inh HTS -32*, RAD52 anneal inh -3, RAD54 inh 5, Xi reactivation 0, PglD DTNB 2, AID977621 -14 and AID977628 inconclusive.
Screening COc1ccc(-c2nn(-c3ccccc3)cc2/C=C(\CC(=O)O)c2nc3ccccc3s2)cc1OC returned E-sel inducer 1, rRNA inh HTS -25, RAD52 anneal inh -8, RAD54 inh 5, Xi reactivation 0 and PglD DTNB 1.
For CCC(=O)N[C@H]1CC[C@@H](CCNS(=O)(=O)c2ccc(Cl)cc2)O[C@@H]1CO the results were E-sel inducer -1, rRNA inh HTS 0, RAD52 anneal inh -3, RAD54 inh 6, Xi reactivation 1 and PglD DTNB -3.
CC(=O)Oc1ccc(N(c2ccccc2)S(=O)(=O)c2ccc(C)cc2)cc1 was read as E-sel inducer 0, rRNA inh HTS -24*, RAD52 anneal inh -5, RAD54 inh 10, Xi reactivation 0, PglD DTNB -5 and AID977628 -5.
`O=C(O)c1ccc(N/N=C/c2ccc(-c3ccccc3)cc2)cc1` gave rRNA inh HTS -45, RAD52 anneal inh -9 and Xi reactivation 0.
For Cc1cc(Cl)ccc1OCCCC(=O)NN the results were rRNA inh HTS 3, RAD52 anneal inh -17, RAD54 inh -2, Xi reactivation 0 and PglD DTNB -4.
For O=C(NCc1ccccc1)[C@@H]1CCCN1C(=O)[C@H]1CCCN1C(=O)c1ccc(F)cc1F the results were E-sel inducer 0, rRNA inh HTS 13, RAD52 anneal inh -12 and Xi reactivation 0.
For COc1cccc(NC(=O)N(C)C[C@H]2Oc3ncc(C#Cc4cccnc4)cc3C(=O)N([C@H](C)CO)C[C@H]2C)c1 the results were rRNA inh HTS -39*, RAD52 anneal inh -15, RAD54 inh 3, Xi reactivation 1, PglD DTNB 0, AID977621 -12 and AID977628 8.5.
